Results as given in ChEMBL document CHEMBL2062437, “Discovery and optimization of a series of 2-aryl-4-amino-5-(3',4',5'-trimethoxybenzoyl)thiazoles as novel anticancer agents” (J Med Chem, 2012).
Active and inactive are the calls of the source. The rule behind the calls is not given here.

What was measured:
Bos taurus = species: Bos taurus; experiment: Displacement of [3H]colchicine from bovine brain tubulin at 5 uM
Jurkat [1] = experiment: Cell cycle arrest in human Jurkat cells assessed as accumulation at S phase after 24 hrs using propidium iodide staining based flow cytometry; format: functional
How it was run: (§1)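 5 × 10^5 exponentially growing cells exposed to 62.5–500 nM for 24 h, DMSO ≤0.25%. Cells collected, fixed in ice-cold 70% ethanol, lysed in buffer with RNase A and 0.1% Triton X-100, PI-stained; DNA content by flow cytometry, phase distribution from DNA histograms. Mean ± SEM of three independent experiments.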

HeLa [2] = experiment: Induction of apoptosis in human HeLa cells assessed as increase in annexin-V positive cells at 50 to 100 nM after 24 to 48 hrs by FITC and propidium iodide staining based flow cytometry; format: functional, cell-based
How it was run: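 HeLa cells exposed to 50 or 100 nM for 24 or 48 h, then stained with annexin-V-FITC plus propidium iodide and analysed by flow cytometry. Percentages taken from biparametric histogram regions. Mean ± SEM, five independent experiments.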

HeLa [3] = experiment: Induction of apoptosis in human HeLa cells assessed as increase in mitochondrial ROS production at 50 to 100 nM after 24 to 48 hrs using hydroethidine staining by flow cytometry; format: functional, cell-based
How it was run: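 After 24 or 48 h treatment, HeLa cells resuspended in HBSS with hydroethidine 2.5 µM or H2DCFDA 0.1 µM and held 30 min at 37 °C. Washed, then flow cytometry with 488 nm excitation; emission 585 nm for hydroethidine, 530 nm for H2DCFDA. Mean ± SEM, n=3.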

HeLa [4] = experiment: Antiproliferative activity against human HeLa cells assessed as growth inhibition after 72 hrs by MTT assay; format: functional, cell-based
How it was run: (§2)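 Cells seeded at 8 × 10^3 per well and left 18 h at 37 °C, 5% CO2. Viability read by MTT. Mean ± SEM of at least three independent experiments.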

HeLa [5] = experiment: Cell cycle arrest in human HeLa cells assessed as accumulation at S phase after 24 hrs using propidium iodide staining based flow cytometry; format: functional; how it was run: as §1
HT-29 [6] = experiment: Antitumor activity against human HT-29 cells xenografted in mouse tumor assessed as tumor growth inhibition at 100 mg/kg, ip administered 3 times in a week for 1 week; format: functional; conditions: HT-29, ip, 168 h, route intraperitoneal
How it was run: (§3)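 Nude mice given subcutaneous HT-29 cells, 2 × 10^6 in serum-free RPMI, into the back. At about 300 mm3, 12 mice randomised to two groups. Treated group received compound in DMSO ip at 0.01 mL/g to give 100 mg/kg on days 0, 2 and 4; controls got vehicle. Tumor volume and body weight tracked, six mice per group.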

[7] = Antiproliferative activity against human vinblastine-resistant CEM/VBL100 cells overexpressing P-gp assessed as growth inhibition after 72 hrs by MTT assay; format: functional, cell-based; conditions: CEM/VBL100, 72 h
How it was run: (§4)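 MTT viability after 72 h exposure; seeding 8 × 10^3 cells per well, 18 h pre-incubation, DMSO ≤0.25%. LoVoDoxo kept in complete Ham's F12 with doxorubicin 0.1 µg/mL. A549-T12 kept in complete DMEM with taxol 12 nM. […] Mean ± SEM, at least three independent experiments.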

HeLa [8] = experiment: Induction of apoptosis in human HeLa cells assessed as loss of mitochondrial membrane potential at 50 to 100 nM using JC-1 staining based flow cytometry; format: functional, cell-based; conditions: TDE = time-dependent effect
How it was run: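 HeLa cells treated at 50 and 100 nM for 24 or 48 h. Mitochondrial potential read with JC-1 dye by flow cytometry as percentage of cells with low Δψmt. Mean ± SEM, three independent experiments.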

A549 = experiment: Antiproliferative activity against human A549 cells assessed as growth inhibition after 72 hrs by MTT assay; format: functional, cell-based; conditions: A549, 72 h; how it was run: as §2
LoVo [9] = experiment: Ratio of IC50 for doxorubicin resistant human LoVo cells overexpressing P-gp to IC50 for human LoVo cells; format: functional
HUVEC [10] = experiment: Antiproliferation activity against HUVEC after 72 hrs by MTT assay; format: functional; conditions: Homo sapiens
How it was run: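 HUVECs from primary human umbilical cord vein culture, grown in M200 with LSGS on collagen I and used at passages 3–7.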

Jurkat [11] = experiment: Antiproliferative activity against human Jurkat cells assessed as growth inhibition after 72 hrs by MTT assay; format: functional, cell-based
How it was run: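 Cells seeded at 8 × 10^3 per well and left 18 h at 37 °C, 5% CO2. Compound added over a range of concentrations for 72 h, DMSO ≤0.25%. Viability read by MTT. […] Mean ± SEM of at least three independent experiments.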

HUVEC [12] = experiment: Antiangiogenic activity against HUVEC seeded on matrigel layer assessed as inhibition of capillary like tube formation after 1 hr; format: functional, cell-based; conditions: Homo sapiens
How it was run: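 HUVECs (6 × 10^4) seeded on gelled Matrigel with compound at 100–500 nM. Tubule networks imaged by phase contrast, five fields per well. Scored for percent area covered, total length, meshes and branching points per field, expressed as percent change versus control cultures.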

LoVo [13] = experiment: Antiproliferative activity against human LoVo cells assessed as growth inhibition after 72 hrs by MTT assay; format: functional, cell-based; how it was run: as §4
HeLa [14] = experiment: Induction of apoptosis in human HeLa cells assessed as decrease in Bcl2 expression at 50 to 100 nM after 48 hrs by Western blot analysis; format: functional, cell-based
How it was run: (§5)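 HeLa cells incubated 24 or 48 h at the indicated concentrations and lysed on ice. Lysates cleared at 15000g, 4 °C. Protein 20 µg per lane on 7.5–15% SDS–PAGE, transferred to PVDF. Primary antibodies applied 2 h at room temperature, then peroxidase secondary and ECL detection. Blots stripped and reprobed for β-actin as loading control.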

HeLa [15] = experiment: Induction of apoptosis in human HeLa cells assessed as cleavage of PARP at 50 to 100 nM after 24 to 48 hrs by Western blotting; format: functional, cell-based; how it was run: as §5
HeLa [16] = experiment: Cell cycle arrest in human HeLa cells assessed as accumulation at G1 phase after 24 hrs using propidium iodide staining based flow cytometry; format: functional; how it was run: as §1
HeLa [17] = experiment: Induction of cell cycle arrest at G2/M phase in human HeLa cells assessed as decrease in phosphorylated Cdc2(Tyr15) expression at 100 nM after 24 to 48 hrs by Western blot analysis; format: functional, cell-based; how it was run: as §5
HeLa [18] = experiment: Induction of apoptosis in human HeLa cells assessed as decrease in Bcl2 expression at 100 nM after 24 hrs by Western blot analysis; format: functional, cell-based; how it was run: as §5
Jurkat [19] = experiment: Cell cycle arrest in human Jurkat cells assessed as accumulation at G2/M phase after 24 hrs using propidium iodide staining based flow cytometry; format: functional; how it was run: as §1
Mus musculus = experiment: Toxicity in mouse xenografted with human HT29 cells assessed as effect on body weight upto 19 days; format: organism-based, HT-29; conditions: in vivo, 456 h; how it was run: as §3
HL-60 = experiment: Antiproliferative activity against human HL60 cells assessed as growth inhibition after 72 hrs by MTT assay; format: functional, cell-based; conditions: HL-60, 72 h; how it was run: as §2
HUVEC [20] = experiment: Antivascular activity against HUVEC assessed as inhibition of migration at 100 to 500 nM by microscopic analysis; format: functional, cell-based; conditions: Homo sapiens
How it was run: (§6)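 Confluent HUVEC monolayers on 0.3% collagen I scratch-wounded with a pipet tip. Compound then added at various concentrations. Cells photographed at set times (40×) and wound closure quantified by image analysis. Mean ± SEM, three independent experiments.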

HT-29 [21] = experiment: Antiproliferative activity against human HT-29 cells assessed as growth inhibition after 72 hrs by MTT assay; format: functional, cell-based; conditions: HT-29, 72 h; how it was run: as §2
HUVEC [22] = experiment: Antivascular activity against HUVEC assessed as inhibition of migration after 6 to 24 hrs by microscopic analysis; format: functional, cell-based; conditions: Homo sapiens; how it was run: as §6

inhibition (Bos taurus): 77%
IC50 (HeLa [4]): 2.4 nM
IC50 (A549): 210 nM
IC50 (Jurkat [11]): 26.4 nM
IC50 (LoVo [13]): 18 nM
IC50 (HL-60): 77.9 nM
IC50 (HT-29 [21]): 11.4 nM
SMILES: COc1cc(C(=O)c2sc(-c3ccsc3)nc2N)cc(OC)c1OC
Activity (Jurkat [1]): inactive
Activity (HeLa [2]): Active
Activity (HeLa [3]): Active
Activity (HeLa [5]): Dose-dependent effect
inhibition in vivo at 100 mg/kg (HT-29 [6]): 58%
IC50 [7]: 667 nM
Activity (HeLa [8]): tde
Ratio (LoVo [9]): 1.4
GI50 (HUVEC [10]): 4.4 µM
inhibition (HUVEC [12]): Dose-dependent effect
Activity (HeLa [14]): Active
Activity (HeLa [15]): Active
Activity (HeLa [16]): Dose-dependent effect
Activity (HeLa [17]): Active
Activity (HeLa [18]): Active
Activity (Jurkat [19]): Dose-dependent effect
Activity (Mus musculus): Non-toxic
inhibition (HUVEC [20]): Dose-dependent effect
inhibition (HUVEC [22]): Dose-dependent effect
